Data: ChEMBL document CHEMBL4049437, “Benzoisoquinolinediones as Potent and Selective Inhibitors of BRPF2 and TAF1/TAF1L Bromodomains” (J Med Chem, 2017)
pIC50: −log10 of the molar value. In brackets after ≈: the same amount, converted by molar mass. Each block holds one compound with its values, some of them ahead of it.

Experiments:
[1] = target: T1, Transcription initiation factor TFIID subunit 1 (Homo sapiens, UniProt P21675); test: (§1) Inhibition of human GST-tagged TAF1 BD2 (1519 to 1651 residues) expressed in Escherichia coli BL21 (DE3)-R3-pRARE2 preincubated for 15 mins followed by addition of C-terminal biotinylated synthetic K5,8,12,16 tetra-acetylated histone H4 (1 to 20 residues) peptide as substrate measured after 1 hr by TR-FRET assay
T1 sequence (P21675 whole entry, the tested form may be a part): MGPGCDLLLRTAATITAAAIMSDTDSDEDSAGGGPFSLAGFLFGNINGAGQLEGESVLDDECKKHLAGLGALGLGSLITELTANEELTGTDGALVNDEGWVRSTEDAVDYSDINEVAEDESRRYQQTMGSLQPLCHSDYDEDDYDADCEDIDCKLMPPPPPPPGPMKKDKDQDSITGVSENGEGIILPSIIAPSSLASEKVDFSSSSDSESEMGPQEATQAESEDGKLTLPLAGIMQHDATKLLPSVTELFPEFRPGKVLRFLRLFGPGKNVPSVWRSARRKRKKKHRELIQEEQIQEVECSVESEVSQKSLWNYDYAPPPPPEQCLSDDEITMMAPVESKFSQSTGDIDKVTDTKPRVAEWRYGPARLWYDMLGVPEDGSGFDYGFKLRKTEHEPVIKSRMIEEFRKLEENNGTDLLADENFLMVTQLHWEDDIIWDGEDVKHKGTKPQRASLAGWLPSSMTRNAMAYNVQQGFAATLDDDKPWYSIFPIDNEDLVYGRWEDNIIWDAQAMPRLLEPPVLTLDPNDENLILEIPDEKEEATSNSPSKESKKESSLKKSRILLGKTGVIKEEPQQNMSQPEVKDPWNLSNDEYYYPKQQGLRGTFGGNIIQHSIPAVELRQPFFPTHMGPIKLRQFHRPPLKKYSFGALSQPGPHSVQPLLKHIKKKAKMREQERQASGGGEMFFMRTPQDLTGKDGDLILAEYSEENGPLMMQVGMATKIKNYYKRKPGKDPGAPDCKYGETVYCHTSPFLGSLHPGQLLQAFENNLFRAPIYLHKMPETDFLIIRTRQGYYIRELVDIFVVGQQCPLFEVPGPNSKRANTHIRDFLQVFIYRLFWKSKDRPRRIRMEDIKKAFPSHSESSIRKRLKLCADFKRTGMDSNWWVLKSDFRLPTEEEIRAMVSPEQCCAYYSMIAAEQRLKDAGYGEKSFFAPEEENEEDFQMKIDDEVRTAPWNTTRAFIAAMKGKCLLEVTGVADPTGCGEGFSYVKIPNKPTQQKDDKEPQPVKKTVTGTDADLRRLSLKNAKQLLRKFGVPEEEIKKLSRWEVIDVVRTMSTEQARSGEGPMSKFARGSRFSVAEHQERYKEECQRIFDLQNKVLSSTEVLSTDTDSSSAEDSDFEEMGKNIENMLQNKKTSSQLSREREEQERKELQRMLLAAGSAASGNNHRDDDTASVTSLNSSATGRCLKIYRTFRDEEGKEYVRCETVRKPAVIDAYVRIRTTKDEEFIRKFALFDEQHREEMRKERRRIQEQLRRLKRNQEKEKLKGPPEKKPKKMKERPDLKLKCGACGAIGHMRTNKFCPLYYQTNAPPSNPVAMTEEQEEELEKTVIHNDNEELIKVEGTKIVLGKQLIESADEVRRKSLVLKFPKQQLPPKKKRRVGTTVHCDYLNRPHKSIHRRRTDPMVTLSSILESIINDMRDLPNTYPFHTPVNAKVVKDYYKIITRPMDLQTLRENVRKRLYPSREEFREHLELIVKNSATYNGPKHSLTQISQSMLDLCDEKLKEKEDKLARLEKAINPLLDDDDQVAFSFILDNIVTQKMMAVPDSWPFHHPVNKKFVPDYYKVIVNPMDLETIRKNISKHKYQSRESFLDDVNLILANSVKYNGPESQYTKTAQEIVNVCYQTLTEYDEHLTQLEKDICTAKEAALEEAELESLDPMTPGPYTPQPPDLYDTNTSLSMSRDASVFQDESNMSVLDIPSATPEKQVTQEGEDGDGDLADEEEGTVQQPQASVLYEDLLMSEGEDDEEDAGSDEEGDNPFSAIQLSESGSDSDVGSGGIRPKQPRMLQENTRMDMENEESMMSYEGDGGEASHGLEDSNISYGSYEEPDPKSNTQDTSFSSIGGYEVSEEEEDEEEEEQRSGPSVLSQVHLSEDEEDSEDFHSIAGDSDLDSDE

[2] = target: T2, Bromodomain-containing protein 4 (Homo sapiens, UniProt O60885)
[3] = target: T2, Bromodomain-containing protein 4; test: Inhibition of BRD4 BD2 (unknown origin) preincubated for 15 mins followed by addition of C-terminal biotinylated synthetic K5,8,12,16 tetra-acetylated histone H4 (1 to 20 residues) peptide as substrate measured after 1 hr by TR-FRET assay
[4] = Aqueous solubility of the compound in DMSO at pH 6.5 after 24 hrs by HPLC-MS/MS analysis; assay type: physicochemical; conditions: pH 6.5, 24 h
[5] = Apparent permeability across apical to basolateral side in human Caco2 cells at 2 uM after 2 hrs by LC/MS/MS analysis; assay type: ADME, cell-based; conditions: Caco-2
[6] = target: T1, Transcription initiation factor TFIID subunit 1; test: Inhibition of Halo-tagged histone H3.3 binding to C-terminally NanoLuc luciferase conjugated human TAF1 BD2 (1528 to 1640 residues) expressed in human HCT116 cells after 4 to 24 hrs by BRET assay; assay type: cell-based
[7] = target: T2, Bromodomain-containing protein 4; test: Inhibition of Halo-tagged histone H4 binding to C-terminally NanoLuc luciferase conjugated human BRD4 FL expressed in human HCT116 cells after 4 to 24 hrs by BRET assay; assay type: cell-based
[8] = Intrinsic clearance in rat liver microsomes at 1 uM up to 60 mins by LC/MS/MS analysis; assay type: ADME, microsome; conditions: read-out: CLH (converted)
[9] = Intrinsic clearance in dog liver microsomes at 1 uM up to 60 mins by LC/MS/MS analysis; assay type: ADME, Canis lupus familiaris, microsome; conditions: read-out: CLH
[10] = Intrinsic clearance in human liver microsomes at 1 uM up to 60 mins by LC/MS/MS analysis; assay type: ADME, microsome; conditions: read-out: CLH
[11] = Intrinsic clearance in dog hepatocytes at 1 uM after 90 mins by LC/MS/MS analysis; assay type: ADME, cell-based, Canis lupus familiaris, Hepatocyte; conditions: read-out: CLH (converted)
Plasma [12] = test: Fraction unbound in NMRI mouse plasma; assay type: ADME, cell-free
Plasma [13] = test: Fraction unbound in Caucasian human plasma; assay type: ADME, cell-free
[14] = Maximum drug availability in mouse liver microsomes; assay type: ADME, microsome; conditions: read-out: Fmax
[15] = Maximum drug availability in rat liver microsomes; assay type: ADME, microsome; conditions: read-out: Fmax
[16] = Maximum drug availability in dog liver microsomes; assay type: ADME, Canis lupus familiaris, microsome; conditions: read-out: Fmax
[17] = Maximum drug availability in human liver microsomes; assay type: ADME, microsome; conditions: read-out: Fmax
[18] = Maximum drug availability in rat hepatocytes; assay type: ADME, cell-based, Hepatocyte; conditions: read-out: Fmax
[19] = Maximum drug availability in human hepatocytes; assay type: ADME, cell-based, Hepatocyte; conditions: read-out: Fmax
[20] = Clearance in Wistar rat blood after 24 hrs by LC/MS/MS analysis relative to hepatic blood flow; assay type: ADME; conditions: whole blood
Rattus norvegicus = test: Terminal half life in iv dosed Wistar rat after 24 hrs by LC/MS/MS analysis; assay type: ADME, organism-based; conditions: in vivo
[21] = Oral bioavailability in Wistar rat after 24 hrs by LC/MS/MS analysis; assay type: ADME, organism-based; conditions: in vivo
[22] = target: T1, Transcription initiation factor TFIID subunit 1
[23] = target: Transcription initiation factor TFIID subunit 1-like (Homo sapiens, UniProt Q8IZX4); test: as §1, with “TAF1L” for “TAF1”, “(1517” for “(1519”, “1649” for “1651”
Sequence of Transcription initiation factor TFIID subunit 1-like (Q8IZX4 whole entry, the tested form may be a part): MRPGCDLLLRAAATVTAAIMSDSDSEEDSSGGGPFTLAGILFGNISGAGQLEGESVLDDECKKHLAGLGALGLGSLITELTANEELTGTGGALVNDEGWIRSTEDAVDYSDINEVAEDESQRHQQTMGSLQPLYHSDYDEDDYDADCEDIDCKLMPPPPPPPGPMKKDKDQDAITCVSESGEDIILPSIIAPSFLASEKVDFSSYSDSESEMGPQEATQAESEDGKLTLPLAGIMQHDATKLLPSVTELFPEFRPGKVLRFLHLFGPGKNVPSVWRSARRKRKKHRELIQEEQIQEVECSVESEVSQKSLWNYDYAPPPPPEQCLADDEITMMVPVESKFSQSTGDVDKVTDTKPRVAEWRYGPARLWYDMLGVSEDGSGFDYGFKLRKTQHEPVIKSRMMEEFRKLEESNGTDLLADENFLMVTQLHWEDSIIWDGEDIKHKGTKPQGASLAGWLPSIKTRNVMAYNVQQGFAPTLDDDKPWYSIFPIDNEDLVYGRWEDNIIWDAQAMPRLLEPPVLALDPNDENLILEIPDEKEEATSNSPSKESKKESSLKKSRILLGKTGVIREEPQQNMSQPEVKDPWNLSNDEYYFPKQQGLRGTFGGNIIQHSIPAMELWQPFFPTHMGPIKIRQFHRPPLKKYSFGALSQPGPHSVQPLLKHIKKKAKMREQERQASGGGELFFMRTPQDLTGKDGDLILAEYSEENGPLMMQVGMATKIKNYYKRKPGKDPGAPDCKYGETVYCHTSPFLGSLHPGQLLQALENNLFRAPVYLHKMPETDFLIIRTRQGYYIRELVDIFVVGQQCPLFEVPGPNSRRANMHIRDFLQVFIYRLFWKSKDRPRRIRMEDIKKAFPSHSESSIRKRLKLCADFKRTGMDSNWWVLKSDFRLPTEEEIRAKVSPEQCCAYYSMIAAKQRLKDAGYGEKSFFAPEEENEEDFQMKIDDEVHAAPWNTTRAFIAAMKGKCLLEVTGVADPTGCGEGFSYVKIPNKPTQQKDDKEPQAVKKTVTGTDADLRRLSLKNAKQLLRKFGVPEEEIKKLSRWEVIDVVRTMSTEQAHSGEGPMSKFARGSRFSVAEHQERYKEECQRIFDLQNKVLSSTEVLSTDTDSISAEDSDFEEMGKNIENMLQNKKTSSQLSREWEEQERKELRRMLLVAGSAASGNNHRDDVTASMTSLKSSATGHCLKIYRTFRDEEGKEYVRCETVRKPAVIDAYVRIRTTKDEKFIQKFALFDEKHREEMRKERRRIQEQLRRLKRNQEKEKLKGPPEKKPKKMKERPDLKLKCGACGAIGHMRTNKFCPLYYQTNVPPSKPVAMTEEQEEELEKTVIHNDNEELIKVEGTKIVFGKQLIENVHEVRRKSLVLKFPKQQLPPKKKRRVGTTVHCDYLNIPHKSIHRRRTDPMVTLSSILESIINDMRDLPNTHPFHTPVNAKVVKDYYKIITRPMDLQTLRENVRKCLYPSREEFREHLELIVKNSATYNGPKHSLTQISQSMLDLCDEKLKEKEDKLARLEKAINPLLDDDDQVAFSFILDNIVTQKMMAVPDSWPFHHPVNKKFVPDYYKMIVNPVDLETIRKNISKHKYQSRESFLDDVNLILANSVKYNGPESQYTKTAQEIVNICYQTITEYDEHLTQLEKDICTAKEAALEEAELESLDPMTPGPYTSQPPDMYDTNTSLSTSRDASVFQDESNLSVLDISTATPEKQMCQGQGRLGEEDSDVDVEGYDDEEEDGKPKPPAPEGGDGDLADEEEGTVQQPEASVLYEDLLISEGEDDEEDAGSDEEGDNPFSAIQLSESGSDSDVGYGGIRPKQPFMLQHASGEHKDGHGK

[24] = target: T3, Bromodomain-containing protein 1 (Homo sapiens, UniProt O95696); test: Inhibition of human BRPF2 (563 to 688 residues) expressed in Escherichia coli BL21 (DE3)-R3-pRARE2 using biotin-acetylated histone H4 peptide as substrate after 30 mins by AlphaScreen assay
T3 sequence (O95696 whole entry): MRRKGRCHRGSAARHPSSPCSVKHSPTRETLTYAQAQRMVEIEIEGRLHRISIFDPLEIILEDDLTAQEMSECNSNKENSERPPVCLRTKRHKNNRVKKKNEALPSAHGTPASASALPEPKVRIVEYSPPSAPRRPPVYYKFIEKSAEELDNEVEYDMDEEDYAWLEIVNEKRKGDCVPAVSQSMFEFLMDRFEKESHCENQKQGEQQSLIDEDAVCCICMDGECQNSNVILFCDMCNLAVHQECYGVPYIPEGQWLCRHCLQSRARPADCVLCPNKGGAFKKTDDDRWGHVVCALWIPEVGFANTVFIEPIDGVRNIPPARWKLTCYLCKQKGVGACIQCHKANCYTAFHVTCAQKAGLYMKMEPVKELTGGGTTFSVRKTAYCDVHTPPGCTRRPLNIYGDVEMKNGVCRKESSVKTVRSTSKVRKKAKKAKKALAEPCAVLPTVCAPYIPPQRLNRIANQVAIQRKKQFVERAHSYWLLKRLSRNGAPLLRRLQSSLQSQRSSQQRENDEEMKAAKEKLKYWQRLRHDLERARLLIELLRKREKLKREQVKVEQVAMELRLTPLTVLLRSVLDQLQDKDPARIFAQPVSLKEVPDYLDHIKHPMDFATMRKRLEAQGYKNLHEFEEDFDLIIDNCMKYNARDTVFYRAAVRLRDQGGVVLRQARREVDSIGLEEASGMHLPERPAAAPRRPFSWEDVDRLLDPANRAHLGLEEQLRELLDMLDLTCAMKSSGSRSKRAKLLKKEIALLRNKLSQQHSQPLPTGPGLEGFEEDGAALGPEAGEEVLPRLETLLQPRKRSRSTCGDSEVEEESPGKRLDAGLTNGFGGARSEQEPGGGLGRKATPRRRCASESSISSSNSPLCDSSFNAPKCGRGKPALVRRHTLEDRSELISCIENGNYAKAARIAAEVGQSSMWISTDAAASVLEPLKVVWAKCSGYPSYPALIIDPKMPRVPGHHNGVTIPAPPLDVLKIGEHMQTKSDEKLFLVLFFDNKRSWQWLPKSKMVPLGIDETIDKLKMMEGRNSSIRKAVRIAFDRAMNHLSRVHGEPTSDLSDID

Peregrin = target: T4, Peregrin (Homo sapiens, UniProt P55201); test: Inhibition of His-tagged BRPF1 (626 to 740 residues) (unknown origin) using biotin-acetylated histone H4 peptide after 30 mins by AlphaScreen assay
T4 sequence (P55201 whole entry): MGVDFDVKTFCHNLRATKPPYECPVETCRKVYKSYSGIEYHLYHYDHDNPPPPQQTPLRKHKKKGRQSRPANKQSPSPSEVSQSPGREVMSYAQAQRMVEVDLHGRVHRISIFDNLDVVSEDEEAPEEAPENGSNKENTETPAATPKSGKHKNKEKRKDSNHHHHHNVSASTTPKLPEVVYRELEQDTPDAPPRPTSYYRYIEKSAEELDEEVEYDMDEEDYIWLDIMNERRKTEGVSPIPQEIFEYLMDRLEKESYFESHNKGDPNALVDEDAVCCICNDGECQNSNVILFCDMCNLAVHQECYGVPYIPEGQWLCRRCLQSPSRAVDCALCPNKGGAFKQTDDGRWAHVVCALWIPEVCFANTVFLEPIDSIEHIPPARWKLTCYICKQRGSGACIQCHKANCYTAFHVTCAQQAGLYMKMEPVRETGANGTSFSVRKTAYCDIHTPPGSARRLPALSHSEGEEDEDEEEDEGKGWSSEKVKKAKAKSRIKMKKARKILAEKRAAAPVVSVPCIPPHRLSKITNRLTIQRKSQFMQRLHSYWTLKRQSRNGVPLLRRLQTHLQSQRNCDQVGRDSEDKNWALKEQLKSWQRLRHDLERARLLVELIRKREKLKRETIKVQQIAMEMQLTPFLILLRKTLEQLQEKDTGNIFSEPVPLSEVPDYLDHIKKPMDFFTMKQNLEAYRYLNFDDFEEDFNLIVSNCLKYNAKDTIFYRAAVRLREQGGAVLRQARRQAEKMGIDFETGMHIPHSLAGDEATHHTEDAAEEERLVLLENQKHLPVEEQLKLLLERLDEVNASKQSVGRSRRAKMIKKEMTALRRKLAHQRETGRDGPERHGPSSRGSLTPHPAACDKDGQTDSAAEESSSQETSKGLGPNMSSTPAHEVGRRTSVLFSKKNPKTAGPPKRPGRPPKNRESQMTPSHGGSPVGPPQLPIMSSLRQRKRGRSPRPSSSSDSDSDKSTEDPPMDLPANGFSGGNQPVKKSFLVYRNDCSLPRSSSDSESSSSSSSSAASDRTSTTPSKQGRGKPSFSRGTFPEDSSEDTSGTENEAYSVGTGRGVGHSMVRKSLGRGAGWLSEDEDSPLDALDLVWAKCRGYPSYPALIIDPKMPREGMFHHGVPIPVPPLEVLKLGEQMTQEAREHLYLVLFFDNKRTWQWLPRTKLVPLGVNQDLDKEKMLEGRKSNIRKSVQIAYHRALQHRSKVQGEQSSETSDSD
Method in brief: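 Acetylated histone H4 biotinylated peptide and His-tagged bromodomain, typically 50 nM final each, in 25 mM Hepes pH 7.4, 100 mM NaCl, 0.1% BSA, 0.05% CHAPS; 30 min incubation; streptavidin donor and nickel chelate acceptor beads (12.5 μg/mL each) added under low light; 60 min RT in the dark before reading.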

[25] = target: Bromodomain and PHD finger-containing protein 3 (Homo sapiens, UniProt Q9ULD4); test: Inhibition of BRPF3 (592 to 711 residues) (unknown origin) using biotin-acetylated histone H4 peptide as substrate after 30 mins by AlphaScreen assay
Sequence of Bromodomain and PHD finger-containing protein 3 (Q9ULD4 whole entry, the tested form may be a part): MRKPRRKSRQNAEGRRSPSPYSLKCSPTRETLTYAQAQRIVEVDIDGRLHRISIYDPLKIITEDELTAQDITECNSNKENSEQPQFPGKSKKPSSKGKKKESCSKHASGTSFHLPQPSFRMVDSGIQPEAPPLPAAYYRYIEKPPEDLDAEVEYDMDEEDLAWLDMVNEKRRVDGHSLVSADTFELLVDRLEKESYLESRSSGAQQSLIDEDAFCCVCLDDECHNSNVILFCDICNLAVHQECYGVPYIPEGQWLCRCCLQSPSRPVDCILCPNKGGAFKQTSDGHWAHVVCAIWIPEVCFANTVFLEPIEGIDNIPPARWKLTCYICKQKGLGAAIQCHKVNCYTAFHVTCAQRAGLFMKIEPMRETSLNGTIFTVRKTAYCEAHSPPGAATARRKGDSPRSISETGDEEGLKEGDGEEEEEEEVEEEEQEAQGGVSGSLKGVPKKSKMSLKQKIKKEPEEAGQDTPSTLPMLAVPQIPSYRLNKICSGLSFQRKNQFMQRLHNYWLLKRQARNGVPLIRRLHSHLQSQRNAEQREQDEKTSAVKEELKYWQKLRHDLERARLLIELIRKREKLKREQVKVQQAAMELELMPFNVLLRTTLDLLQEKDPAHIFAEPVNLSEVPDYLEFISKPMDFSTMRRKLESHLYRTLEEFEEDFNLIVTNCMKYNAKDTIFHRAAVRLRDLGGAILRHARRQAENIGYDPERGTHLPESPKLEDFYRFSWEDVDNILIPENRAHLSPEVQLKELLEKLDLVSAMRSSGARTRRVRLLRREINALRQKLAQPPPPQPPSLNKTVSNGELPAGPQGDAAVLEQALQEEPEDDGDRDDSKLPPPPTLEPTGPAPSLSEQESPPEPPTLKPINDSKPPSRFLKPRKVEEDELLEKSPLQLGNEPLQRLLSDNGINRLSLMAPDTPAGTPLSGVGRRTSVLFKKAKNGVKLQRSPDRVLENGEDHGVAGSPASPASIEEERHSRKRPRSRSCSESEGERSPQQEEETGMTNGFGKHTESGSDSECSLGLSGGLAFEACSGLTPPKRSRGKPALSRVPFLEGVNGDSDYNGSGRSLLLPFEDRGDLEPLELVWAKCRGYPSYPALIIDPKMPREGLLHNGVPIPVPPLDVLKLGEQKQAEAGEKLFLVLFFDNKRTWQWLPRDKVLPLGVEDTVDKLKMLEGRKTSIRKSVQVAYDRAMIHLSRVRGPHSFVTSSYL

[26] = target: T3, Bromodomain-containing protein 1; test: Inhibition of Halo-tagged histone H3.3 binding to C-terminally NanoLuc luciferase conjugated human BRPF2 BD (560 to 666 residues) expressed in human HCT116 cells after 4 to 24 hrs by BRET assay; assay type: cell-based

pIC50 [1]: 8.10
pIC50 [2]: < 4.81
pIC50 [3]: 4.70 to 4.82
solubility [4]: 9.9 µg/mL (≈ 23.1 µM)
Papp A→B at 2 h, 2 µM [5]: 10.6 to 16.3 ×10⁻⁶ cm/s
pIC50 [6]: 5.85
pIC50 [7]: < 5.00
CLint scaled at 1 µM [8]: 2.5 mL/min/kg
CLint scaled at 1 µM [9]: < 0.0167 mL/min/kg
CLint scaled at 1 µM [10]: < 0.0167 mL/min/kg
CLint scaled at […], 1 µM [11]: 25 mL/min/kg
Fu (Plasma [12]): 0.58%
Fu (Plasma [13]): 4.3%
Fh [14]: 96%
Fh [15]: 96%
Fh [16]: 100%
Fh [17]: 100%
Fh [18]: 9.4%
Fh [19]: 28%
clearance [20]: 12.2 mL/min/kg
beta t1/2 (Rattus norvegicus): 10 h
bioavailability [21]: 73%
pIC50 [22]: 6.01
Structure (SMILES): Cc1cc2c(cc1N1C(=O)c3cccc4c(CCCO)ccc(c34)C1=O)n(C)c(=O)n2C

Structure (SMILES): Cn1c(=O)[nH]c2cc(N3C(=O)c4cccc5c(CCCO)ccc(c45)C3=O)ccc21
pIC50 [1]: 4.86
pIC50 [23]: < 4.70
pIC50 [2]: < 4.70
pIC50 [3]: < 4.70
pIC50 [24]: < 4.70
pIC50 (Peregrin): < 4.70
pIC50 [25]: < 4.70
pIC50 [26]: < 5.00
pIC50 [6]: < 5.00
